# Results as given in ChEMBL document CHEMBL4390679 (J Med Chem, 2019).
# Active and inactive are the calls of the source. No cut-off for these calls is given here. Starred links: 1 amine or outer side, 2 acyl side, 3 side chain; linkers in the order of their positions; H or OH if unused. Positions of bridges follow the written chain, without caps; N, C: chain ends. Non-standard residues stand in square brackets, D forms with d. Residues, ends and D or L forms follow the SMILES beside them. Abu(4-yl) = O=C([C@H](CC[*:3])N[*:1])[*:2]; N(4-F-Bzl)Gly = O=C(O)CNCc1ccc(F)cc1
# Assays:
# [1] = target: T1, Oxytocin receptor (Homo sapiens, UniProt P30559); assay: Agonist activity at recombinant human OTR expressed in HEK293 cells assessed as increase in intracellular calcium level measured at 3 secs interval for 5 mins by fura-2/AM dye based micro spectrofluorometric method; type: functional, cell-based
# T1 sequence (P30559 whole entry): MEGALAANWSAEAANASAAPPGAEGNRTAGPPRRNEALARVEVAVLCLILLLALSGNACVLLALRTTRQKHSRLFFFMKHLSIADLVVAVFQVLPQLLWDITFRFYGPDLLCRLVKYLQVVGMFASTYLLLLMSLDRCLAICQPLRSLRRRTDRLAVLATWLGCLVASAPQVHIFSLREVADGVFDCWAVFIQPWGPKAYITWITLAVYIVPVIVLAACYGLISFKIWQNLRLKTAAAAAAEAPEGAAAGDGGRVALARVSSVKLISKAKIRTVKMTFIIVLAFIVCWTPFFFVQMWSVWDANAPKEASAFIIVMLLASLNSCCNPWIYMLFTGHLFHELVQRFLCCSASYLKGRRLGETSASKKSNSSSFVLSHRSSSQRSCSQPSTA
# [2] = target: T1, Oxytocin receptor; assay: Displacement of [3H]OT from recombinant human OTR expressed in HEK293 cell membranes measured after 1 hr
# [3] = target: Vasopressin V1a receptor (Homo sapiens, UniProt P37288); assay: Agonist activity at recombinant human V1a receptor expressed in HEK293 cells assessed as increase in intracellular calcium level measured at 3 secs interval for 5 mins by fura-2/AM dye based micro spectrofluorometric method; type: cell-based
# [4] = target: T2, Vasopressin V1b receptor (Homo sapiens, UniProt P47901); assay: Agonist activity at recombinant human V1b receptor expressed in HEK293 cells assessed as increase in intracellular calcium level measured at 3 secs interval for 5 mins by fura-2/AM dye based micro spectrofluorometric method; type: cell-based
# T2 sequence (P47901 whole entry): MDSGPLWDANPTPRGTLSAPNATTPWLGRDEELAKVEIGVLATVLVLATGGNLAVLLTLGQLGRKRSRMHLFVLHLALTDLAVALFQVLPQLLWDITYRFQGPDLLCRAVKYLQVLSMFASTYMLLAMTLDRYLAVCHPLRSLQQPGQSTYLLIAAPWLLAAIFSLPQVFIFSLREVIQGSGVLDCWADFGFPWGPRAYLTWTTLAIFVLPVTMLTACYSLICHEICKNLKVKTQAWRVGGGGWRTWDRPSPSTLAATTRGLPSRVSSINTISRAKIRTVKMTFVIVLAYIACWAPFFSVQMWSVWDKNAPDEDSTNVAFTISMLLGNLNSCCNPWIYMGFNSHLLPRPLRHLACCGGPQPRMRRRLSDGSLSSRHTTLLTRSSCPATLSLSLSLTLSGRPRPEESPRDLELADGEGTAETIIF
# [5] = organism: Homo sapiens; assay: Selectivity ratio of EC50 for recombinant human V1a receptor expressed in HEK293 cells to EC50 for recombinant human OTR expressed in HEK293 cells; type: cell-based
# Procedure, shortened: (§1)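 Agonist response measured in HEK-293 cells stably expressing human OTR, V1aR or V1bR, loaded with 1 µM fura-2/AM for 30 min at 37 °C, washed in HEPES-buffered saline pH 7.4. F340/F380 ratio read every 3 s for 5 min at 37 °C, normalized to baseline and to maximal OT (OTR) or AVP (V1aR, V1bR) response; EC50 taken from these curves. n = 3, 20 cells per dish.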
# [6] = organism: Homo sapiens; assay: Selectivity ratio of EC50 for recombinant human V1b receptor expressed in HEK293 cells to EC50 for recombinant human OTR expressed in HEK293 cells; type: cell-based; procedure, shortened: as §1
# [7] = system: Mus musculus; assay: Cognition enhancing effect in CD38 knock out Slc:ICR mouse sire model of autism spectrum disorder assessed as latency time to retrieve pups by sires at 100 ng/ml, ip administered as single dose measured after 30 mins by parental retrieval test (reference value: 600 sec); type: functional
# [8] = system: Mus musculus; assay: Cognition enhancing effect in CD38 knock out Slc:ICR mouse sire model of autism spectrum disorder assessed as latency time to retrieve pups by sires at 100 ng/ml, ip administered as single dose measured after 5 hrs by parental retrieval test (reference value: 233 +/- 68 sec); type: functional
# [9] = system: Mus musculus; assay: Cognition enhancing effect in CD38 knock out Slc:ICR mouse sire model of autism spectrum disorder assessed as latency time to retrieve pups by sires at 100 ng/ml, ip administered as single dose measured after 12 hrs by parental retrieval test (reference value: 233 +/- 68 sec); type: functional
# [10] = system: Mus musculus; assay: Cognition enhancing effect in CD38 knock out Slc:ICR mouse sire model of autism spectrum disorder assessed as latency time to retrieve pups by sires at 100 ng/ml, ip administered as single dose measured after 24 hrs by parental retrieval test (reference value: 233 +/- 68 sec); type: functional
# [11] = system: Mus musculus; assay: Antidepressant-like activity in CD38KOCC Slc:ICR mouse model of autism spectrum disorder assessed as immobility time at 100 ng/ml, ip administered as single dose for 30 mins prior to testing measured for last 4 mins of 6 mins test by tail suspension test (reference value: 74.2 +/- 2.9 sec); type: functional
# [12] = system: Mus musculus; assay: Cognition enhancing effect in CD38KOCC Slc:ICR mouse model of autism spectrum disorder assessed as sucrose consumption over water at 100 ng/ml, ip administered as single dose measured after 60 mins relative to control (reference value: 0.46 +/- 0.04); type: functional
# [13] = system: Mus musculus; assay: Cognition enhancing effect in CD38KOCC Slc:ICR mouse model of autism spectrum disorder assessed as increase in sucrose consumption over water at 100 ng/ml, ip administered as single dose measured after 24 hrs; type: functional, organism-based
# [14] = Plasma concentration in Slc:ICR mouse at 100 ng/g, iv measured immediately by LC-MS/MS analysis; type: ADME, organism-based; details: in vivo
# Procedure, shortened: (§2)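 Male ICR mice (30 g) were given 100 ng/g i.v. via the tail vein. Blood was taken by cardiac puncture immediately and at 5, 15 and 30 min; CSF was taken at 30 min or 12 h. Plasma was deproteinized with acetonitrile/methanol 1:1 containing [13C6,15N]OT internal standard and analysed by LC-MS/MS (C8 column, SRM).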
# [15] = Half life in Slc:ICR mouse plasma during fast phase at 100 ng/g, iv measured for 15 mins by LC-MS/MS analysis; type: ADME, organism-based; procedure, shortened: as §2
# [16] = Half life in Slc:ICR mouse plasma during slow phase at 100 ng/g, iv measured for 15 to 60 mins by LC-MS/MS analysis; type: ADME, organism-based; procedure, shortened: as §2
# [17] = Drug level in Slc:ICR mouse cerebrospinal fluid at 100 ng/g, iv measured after 30 mins by LC-MS/MS analysis; type: ADME, organism-based; details: Slc:ICR, cerebrospinal fluid, 100 ng/g, read-out: Drug uptake; procedure, shortened: as §2
# [18] = Drug level in Slc:ICR mouse cerebrospinal fluid at 100 ng/g, iv measured after 12 hrs by LC-MS/MS analysis; type: ADME, organism-based; details: Slc:ICR, cerebrospinal fluid, 100 ng/g, read-out: Drug uptake; procedure, shortened: as §2
# [19] = Stability in mouse plasma assessed as parent compound remaining at 50 ng/ml measured after 2 hrs by LC-MS/MS analysis; type: ADME, cell-free; details: read-out: Stability
# Procedure, shortened: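 Pooled mouse plasma spiked to a final 50 ng/mL was incubated at 37 °C for 1–120 min, quenched with acetonitrile/methanol 1:1 plus internal standard, and analysed by LC-MS/MS. Percent of the initial concentration was calculated; 85–115% was taken as acceptable.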
# [20] = target: T3, Oxytocin receptor (Homo sapiens) (UniProt P30559); assay: Displacement of [3H]OT from recombinant human OTR expressed in HEK293 cell membranes assessed as association rate constant for [3H]OT binding
# T3 sequence (whole entry): T1 sequence (P30559 whole entry)
# Procedure, shortened: (§3)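 Membranes from HEK-293 cells stably expressing human OTR (5 µg/well) in 50 mM Tris, 10 mM MgCl2, 0.1% BSA, pH 7.4. [3H]OT added at 200 pM, 500 pM and 1 nM; bound and free separated by rapid filtration at multiple time points to build association curves. Kon and Koff fitted; t1/2 from Koff = ln2/t1/2. Two experiments, each in duplicate.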
# [21] = target: T3, Oxytocin receptor (Homo sapiens); assay: Displacement of [3H]OT from recombinant human OTR expressed in HEK293 cell membranes assessed as dissociation rate constant for [3H]OT binding; procedure, shortened: as §3
# [22] = target: T3, Oxytocin receptor (Homo sapiens); assay: Displacement of [3H]OT from recombinant human OTR expressed in HEK293 cell membranes assessed as dissociation half life for [3H]OT binding; procedure, shortened: as §3
# [23] = system: Mus musculus; assay: Antidepressant-like activity in CD38KOCC Slc:ICR mouse model of autism spectrum disorder assessed as decrease in immobility time at 100 ng/ml, ip administered as single dose for 24 hrs prior to testing measured for last 4 mins of 6 mins test by tail suspension test
# Sequence of Vasopressin V1a receptor (P37288 whole entry): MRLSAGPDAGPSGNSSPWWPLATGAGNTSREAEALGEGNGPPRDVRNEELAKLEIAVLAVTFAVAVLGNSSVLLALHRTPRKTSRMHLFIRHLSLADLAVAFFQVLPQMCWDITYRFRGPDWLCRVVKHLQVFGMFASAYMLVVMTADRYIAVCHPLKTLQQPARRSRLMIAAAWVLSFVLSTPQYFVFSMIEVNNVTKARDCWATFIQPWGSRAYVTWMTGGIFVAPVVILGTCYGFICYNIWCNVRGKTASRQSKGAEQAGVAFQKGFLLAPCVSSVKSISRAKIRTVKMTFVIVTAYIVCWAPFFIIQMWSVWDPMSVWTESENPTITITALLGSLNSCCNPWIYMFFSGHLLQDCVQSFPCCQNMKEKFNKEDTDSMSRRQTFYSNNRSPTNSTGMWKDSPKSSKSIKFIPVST
smiles,measurement,setting,value
CC[C@H](C)[C@@H]1NC(=O)[C@H](Cc2ccc(O)cc2)NC(=O)[C@@H](N)CSSC[C@@H](C(=O)N(CC(=O)N[C@@H](CC(C)C)C(=O)NCC(N)=O)Cc2ccc(F)cc2)NC(=O)[C@H](CC(N)=O)NC(=O)[C@H](CCC(N)=O)NC1=O (H-CYIQNC[N(4-F-Bzl)Gly]LG-NH2; disulfide 1-6),EC50,[1],0.028 nM
same,Ki,[2],0.51 nM
same,EC50,[3],2.2 nM
same,EC50,[4],0.5 nM
same,Ratio EC50,[5],75.3
same,Ratio EC50,[6],17.5
same,Time,[7],297 s
same,Time,[8],381 s
same,Time,[9],155 s
same,Time,[10],413 s
same,Time,[11],149.5 s
same,Ratio,[12],0.79
same,Activity,[13],inactive
same,Cp,[14],118 ng/mL
same,half-life,[15],2.84 min
same,half-life,[16],2.86 min
same,concentration at 0.5 h,[17],0.1 ng/mL
same,concentration at 12 h,[18],0.38 ng/mL
same,"remaining at 2 h, 50 ng/ml",[19],85 to 115%
same,K,[20],1.05 ×10⁸ /M/min
same,K,[21],0.1 min⁻¹
same,T1/2,[22],6.38 min
same,Activity,[23],inactive
CC[C@H](C)[C@@H]1NC(=O)[C@H](Cc2ccc(O)cc2)NC(=O)[C@@H](N)CCSC[C@@H](C(=O)N(CC(=O)N[C@@H](CC(C)C)C(=O)NCC(N)=O)Cc2ccc(F)cc2)NC(=O)[C@H](CC(N)=O)NC(=O)[C@H](CCC(N)=O)NC1=O (H-[Abu(4-yl)]YIQNC[N(4-F-Bzl)Gly]LG-NH2; thioether 1-6),EC50,[1],0.089 nM
same,Ki,[2],0.9 nM
same,EC50,[3],4 nM
same,EC50,[4],0.8 nM
same,Ratio EC50,[5],45
same,Ratio EC50,[6],9
